Assay results published in ChEMBL document CHEMBL5537160, “Design, Synthesis, Pharmacology, and In Silico Studies of (1S,2S,3S)-2-((S)-Amino(carboxy)methyl)-3-(carboxymethyl)cyclopropane-1-carboxylic Acid (LBG30300): A Picomolar Potency Subtype-Selective mGlu2 Receptor Agonist” (J Med Chem, 2024).
The source made the active and inactive calls. No cut-off for these calls is given here.

Legend:
[1] = biological target: T1, Metabotropic glutamate receptor 3 (Rattus norvegicus, UniProt P31422); experiment: Agonist activity at rat mGlu3 transfected in HEK293 cells assessed as inositol phosphate accumulation; format: functional, cell-based
[2] = biological target: Metabotropic glutamate receptor 8 (Rattus norvegicus, UniProt P70579); experiment: Agonist activity at rat mGlu8 transfected in HEK293 cells co-transfected with chimeric Gqi9 incubated for 30 mins by IP-one HTRF assay; format: functional, cell-based; conditions: read-out: EC50
How it was run: (§1)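 Rat group II/III receptor co-electroporated into HEK293 with chimeric Gqi9 and EAAC1 transporter, serum-free medium ≥2 h pre-assay. At 24 h post-transfection, Krebs wash, then 30 min compound exposure with 50 mM LiCl. IP1 accumulation quantified by HTRF kit, at least duplicate runs, mean of 2–5 experiments.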

[3] = biological target: Metabotropic glutamate receptor 4 (Rattus norvegicus) (UniProt P31423); experiment: Antagonist activity at rat mGlu4 transfected in HEK293 cells co-transfected with chimeric Gqi9 incubated for 30 mins by IP-one HTRF assay; format: functional, cell-based; how it was run: as §1
[4] = biological target: Metabotropic glutamate receptor 3 (Rattus norvegicus) (UniProt P31422); experiment: Antagonist activity at rat mGlu3 transfected in HEK293 cells co-transfected with chimeric Gqi9 incubated for 30 mins by IP-one HTRF assay; format: functional, cell-based
[5] = biological target: Metabotropic glutamate receptor 1 (Rattus norvegicus, UniProt P23385); experiment: Agonist activity at rat mGlu1 transfected in HEK293 cells by IP-one HTRF assay; format: functional, cell-based
How it was run: (§2)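 HEK293 cells transiently electroporated with rat receptor plasmid plus EAAC1 Glu transporter, plated 150 000 cells/well on polyornithine, serum-free Glutamax DMEM ≥2 h before assay. At 24 h, washed in Krebs buffer and stimulated 30 min with compound in 50 mM LiCl. IP1 read by HTRF, at least duplicates, EC50 from 2–5 experiments.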

[6] = biological target: T1, Metabotropic glutamate receptor 3; experiment: Agonist activity at rat mGlu3 transfected in HEK293 cells co-transfected with chimeric Gqi9 incubated for 30 mins by IP-one HTRF assay; format: functional, cell-based
[7] = biological target: Metabotropic glutamate receptor 4 (Rattus norvegicus, UniProt P31423); experiment: Agonist activity at rat mGlu4 transfected in HEK293 cells co-transfected with chimeric Gqi9 incubated for 30 mins by IP-one HTRF assay; format: functional, cell-based; conditions: read-out: EC50; how it was run: as §1
[8] = biological target: Metabotropic glutamate receptor 2 (Rattus norvegicus) (UniProt P31421); experiment: Antagonist activity at rat mGlu2 transfected in HEK293 cells co-transfected with chimeric Gqi9 incubated for 30 mins by IP-one HTRF assay; format: functional, cell-based
[9] = biological target: Metabotropic glutamate receptor 1 (Rattus norvegicus) (UniProt P23385); experiment: Antagonist activity at rat mGlu1 transfected in HEK293 cells by IP-one HTRF assay; format: functional, cell-based; how it was run: as §2
[10] = biological target: Metabotropic glutamate receptor 5 (Rattus norvegicus, UniProt P31424); experiment: Agonist activity at rat mGlu5 transfected in HEK293 cells by IP-one HTRF assay; format: functional, cell-based
How it was run: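 HEK293 cells transiently electroporated with rat receptor plasmid plus the high-affinity Glu transporter EAAC1. Cells were grown in DMEM with 10% FBS and seeded on polyornithine-coated wells at 150 000 cells/well. Medium was switched to serum-free Glutamax DMEM ≥2 h before assay. At 24 h cells were washed in Krebs buffer and stimulated 30 min with agonist plus 50 mM LiCl. IP1 read by IP-One HTRF; ≥ duplicates.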

[11] = biological target: Metabotropic glutamate receptor 8 (Rattus norvegicus) (UniProt P70579); experiment: Antagonist activity at rat mGlu8 transfected in HEK293 cells co-transfected with chimeric Gqi9 incubated for 30 mins by IP-one HTRF assay; format: functional, cell-based; how it was run: as §1
[12] = biological target: Metabotropic glutamate receptor 6 (Rattus norvegicus) (UniProt P35349); experiment: Antagonist activity at rat mGlu6 transfected in HEK293 cells co-transfected with chimeric Gqi9 incubated for 30 mins by IP-one HTRF assay; format: functional, cell-based; how it was run: as §1
[13] = biological target: Metabotropic glutamate receptor 7 (Rattus norvegicus) (UniProt P35400); experiment: Antagonist activity at rat mGlu7 transfected in HEK293 cells co-transfected with chimeric Gqi9 incubated for 30 mins by IP-one HTRF assay; format: functional, cell-based; how it was run: as §1
[14] = biological target: Metabotropic glutamate receptor 6 (Rattus norvegicus, UniProt P35349); experiment: Agonist activity at rat mGlu6 transfected in HEK293 cells co-transfected with chimeric Gqi9 incubated for 30 mins by IP-one HTRF assay; format: functional, cell-based; conditions: read-out: EC50; how it was run: as §1
[15] = biological target: Metabotropic glutamate receptor 5 (Rattus norvegicus) (UniProt P31424); experiment: Antagonist activity at rat mGlu5 transfected in HEK293 cells by IP-one HTRF assay; format: functional, cell-based; how it was run: as §2
[16] = biological target: Metabotropic glutamate receptor 7 (Rattus norvegicus, UniProt P35400); experiment: Agonist activity at rat mGlu7 transfected in HEK293 cells co-transfected with chimeric Gqi9 incubated for 30 mins by IP-one HTRF assay; format: functional, cell-based; how it was run: as §1
[17] = biological target: Metabotropic glutamate receptor 2 (Rattus norvegicus, UniProt P31421); experiment: Agonist activity at rat mGlu2; format: functional
[18] = biological target: T1, Metabotropic glutamate receptor 3; experiment: Agonist activity at rat mGlu3; format: functional
[19] = Half life in C57BL/6 mouse brain at 100 mg/kg, po by LC-MS/MS analysis; format: ADME, organism-based
[20] = Half life in C57BL/6 mouse plasma at 100 mg/kg, po by LC-MS/MS analysis; format: ADME, organism-based
[21] = Cmax in C57BL/6 mouse brain at 100 mg/kg, po by LC-MS/MS analysis; format: ADME, organism-based
[22] = biological target: T1, Metabotropic glutamate receptor 3; experiment: Agonist activity at SNAP tagged rat mGlu3 transfected HEK293 cells preincubated with antagonist LY-341495 followed by compound addition by TR-FRET assay; format: functional, cell-based
[23] = Cmax in CSF of C57BL/6 mouse at 100 mg/kg, po by LC-MS/MS analysis; format: ADME, organism-based, Cerebrospinal fluid
[24] = Cmax in C57BL/6 mouse plasma at 100 mg/kg, po by LC-MS/MS analysis; format: ADME, organism-based

Chain of Metabotropic glutamate receptor 5 (P31424 whole entry): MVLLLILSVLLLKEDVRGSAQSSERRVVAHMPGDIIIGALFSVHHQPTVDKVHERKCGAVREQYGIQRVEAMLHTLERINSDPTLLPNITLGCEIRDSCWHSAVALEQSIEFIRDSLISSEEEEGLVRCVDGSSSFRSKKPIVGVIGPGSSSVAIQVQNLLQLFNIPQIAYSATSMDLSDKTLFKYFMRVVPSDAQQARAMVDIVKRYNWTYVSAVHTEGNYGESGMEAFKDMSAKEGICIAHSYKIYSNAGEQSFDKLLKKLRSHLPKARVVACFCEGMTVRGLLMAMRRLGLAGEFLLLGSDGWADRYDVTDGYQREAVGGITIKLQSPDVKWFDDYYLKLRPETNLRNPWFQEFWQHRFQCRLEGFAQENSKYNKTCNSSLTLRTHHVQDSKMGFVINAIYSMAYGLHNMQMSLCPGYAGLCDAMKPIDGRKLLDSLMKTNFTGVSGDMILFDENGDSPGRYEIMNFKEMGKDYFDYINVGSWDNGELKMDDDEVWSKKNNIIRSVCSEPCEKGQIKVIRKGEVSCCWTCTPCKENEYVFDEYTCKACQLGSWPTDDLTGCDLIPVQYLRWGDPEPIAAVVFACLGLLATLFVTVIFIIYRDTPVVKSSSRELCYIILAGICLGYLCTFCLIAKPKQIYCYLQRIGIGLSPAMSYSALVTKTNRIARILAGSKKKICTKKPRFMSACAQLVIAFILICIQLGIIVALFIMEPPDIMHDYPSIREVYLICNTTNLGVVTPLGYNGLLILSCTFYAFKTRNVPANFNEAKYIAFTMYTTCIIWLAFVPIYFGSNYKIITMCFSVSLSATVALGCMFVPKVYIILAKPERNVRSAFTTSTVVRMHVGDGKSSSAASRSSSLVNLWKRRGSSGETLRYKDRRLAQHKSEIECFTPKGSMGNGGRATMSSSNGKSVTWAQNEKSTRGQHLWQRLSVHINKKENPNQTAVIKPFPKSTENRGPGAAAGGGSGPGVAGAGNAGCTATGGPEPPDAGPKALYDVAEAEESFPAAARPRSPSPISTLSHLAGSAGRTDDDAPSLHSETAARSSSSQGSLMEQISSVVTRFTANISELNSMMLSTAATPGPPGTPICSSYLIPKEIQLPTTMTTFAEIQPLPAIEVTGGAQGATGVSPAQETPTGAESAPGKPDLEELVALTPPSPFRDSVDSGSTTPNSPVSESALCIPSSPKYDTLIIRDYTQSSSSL
T1 sequence (P31422 whole entry): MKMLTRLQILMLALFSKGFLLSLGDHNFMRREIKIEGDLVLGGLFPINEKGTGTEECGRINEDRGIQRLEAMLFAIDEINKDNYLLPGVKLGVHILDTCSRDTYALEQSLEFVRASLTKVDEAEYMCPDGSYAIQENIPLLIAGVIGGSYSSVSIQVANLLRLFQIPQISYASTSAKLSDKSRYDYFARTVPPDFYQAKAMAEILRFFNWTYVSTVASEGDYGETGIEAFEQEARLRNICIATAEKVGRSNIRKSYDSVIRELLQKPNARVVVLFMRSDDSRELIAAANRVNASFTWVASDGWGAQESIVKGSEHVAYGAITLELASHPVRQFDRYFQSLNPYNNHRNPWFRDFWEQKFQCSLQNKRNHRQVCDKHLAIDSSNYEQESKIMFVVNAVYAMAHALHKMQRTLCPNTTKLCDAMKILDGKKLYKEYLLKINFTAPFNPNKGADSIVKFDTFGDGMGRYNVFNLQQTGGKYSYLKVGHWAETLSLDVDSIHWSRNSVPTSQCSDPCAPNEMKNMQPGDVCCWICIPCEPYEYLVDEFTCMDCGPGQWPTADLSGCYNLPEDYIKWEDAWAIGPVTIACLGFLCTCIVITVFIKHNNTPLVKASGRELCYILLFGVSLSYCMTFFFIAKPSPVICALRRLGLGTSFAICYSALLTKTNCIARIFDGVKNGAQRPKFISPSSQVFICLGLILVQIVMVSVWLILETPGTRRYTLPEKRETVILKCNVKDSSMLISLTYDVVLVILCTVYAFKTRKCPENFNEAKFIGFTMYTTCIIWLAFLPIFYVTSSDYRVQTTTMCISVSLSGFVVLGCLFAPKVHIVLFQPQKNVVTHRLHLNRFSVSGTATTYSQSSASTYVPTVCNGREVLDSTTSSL
Chain of Metabotropic glutamate receptor 2 (Rattus norvegicus) (P31421 19-872 limits assumed): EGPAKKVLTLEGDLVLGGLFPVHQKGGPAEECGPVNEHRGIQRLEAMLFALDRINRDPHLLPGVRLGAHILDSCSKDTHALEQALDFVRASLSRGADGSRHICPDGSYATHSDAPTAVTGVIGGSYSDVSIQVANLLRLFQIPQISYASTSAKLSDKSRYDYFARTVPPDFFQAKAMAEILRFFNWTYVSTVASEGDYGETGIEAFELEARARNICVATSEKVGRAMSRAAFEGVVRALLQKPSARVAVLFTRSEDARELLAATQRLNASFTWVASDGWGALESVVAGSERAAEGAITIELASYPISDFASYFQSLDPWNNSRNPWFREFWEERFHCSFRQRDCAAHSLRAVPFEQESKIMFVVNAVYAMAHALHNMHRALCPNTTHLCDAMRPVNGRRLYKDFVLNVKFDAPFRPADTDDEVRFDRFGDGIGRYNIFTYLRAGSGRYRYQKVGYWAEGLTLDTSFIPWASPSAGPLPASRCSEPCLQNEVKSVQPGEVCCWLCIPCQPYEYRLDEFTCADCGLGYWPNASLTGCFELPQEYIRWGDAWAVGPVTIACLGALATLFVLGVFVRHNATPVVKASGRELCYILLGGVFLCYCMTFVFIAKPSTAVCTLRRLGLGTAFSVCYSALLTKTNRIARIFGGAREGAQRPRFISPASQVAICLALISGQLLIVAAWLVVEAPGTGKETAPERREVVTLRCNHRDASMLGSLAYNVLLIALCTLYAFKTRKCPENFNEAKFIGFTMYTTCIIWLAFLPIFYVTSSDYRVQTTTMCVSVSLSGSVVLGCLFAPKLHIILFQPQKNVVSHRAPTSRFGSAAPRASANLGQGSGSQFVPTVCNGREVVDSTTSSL
Chain of Metabotropic glutamate receptor 3 (Rattus norvegicus) (P31422 23-879 limits assumed): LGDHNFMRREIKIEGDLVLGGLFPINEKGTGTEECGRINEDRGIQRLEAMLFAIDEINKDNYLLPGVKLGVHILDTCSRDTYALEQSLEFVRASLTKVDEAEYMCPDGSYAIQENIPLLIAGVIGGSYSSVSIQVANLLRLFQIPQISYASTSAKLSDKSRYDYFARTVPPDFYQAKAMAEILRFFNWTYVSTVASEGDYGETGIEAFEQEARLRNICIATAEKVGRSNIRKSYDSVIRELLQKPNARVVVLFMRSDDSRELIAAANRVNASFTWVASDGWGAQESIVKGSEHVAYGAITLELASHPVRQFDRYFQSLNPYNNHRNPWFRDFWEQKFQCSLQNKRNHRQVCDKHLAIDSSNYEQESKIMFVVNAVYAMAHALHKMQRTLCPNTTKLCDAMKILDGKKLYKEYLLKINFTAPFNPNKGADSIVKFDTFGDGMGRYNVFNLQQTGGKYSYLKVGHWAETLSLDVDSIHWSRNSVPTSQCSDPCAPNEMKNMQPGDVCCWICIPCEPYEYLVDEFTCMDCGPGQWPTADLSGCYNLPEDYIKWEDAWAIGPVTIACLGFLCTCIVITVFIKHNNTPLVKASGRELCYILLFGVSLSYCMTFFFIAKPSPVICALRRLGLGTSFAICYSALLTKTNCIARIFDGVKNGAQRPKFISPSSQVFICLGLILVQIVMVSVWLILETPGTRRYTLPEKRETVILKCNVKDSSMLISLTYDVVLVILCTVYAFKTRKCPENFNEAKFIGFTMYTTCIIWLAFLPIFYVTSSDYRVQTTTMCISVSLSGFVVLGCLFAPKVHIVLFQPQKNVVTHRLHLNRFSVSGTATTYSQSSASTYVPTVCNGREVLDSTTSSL
Chain of Metabotropic glutamate receptor 6 (Rattus norvegicus) (P35349 whole entry): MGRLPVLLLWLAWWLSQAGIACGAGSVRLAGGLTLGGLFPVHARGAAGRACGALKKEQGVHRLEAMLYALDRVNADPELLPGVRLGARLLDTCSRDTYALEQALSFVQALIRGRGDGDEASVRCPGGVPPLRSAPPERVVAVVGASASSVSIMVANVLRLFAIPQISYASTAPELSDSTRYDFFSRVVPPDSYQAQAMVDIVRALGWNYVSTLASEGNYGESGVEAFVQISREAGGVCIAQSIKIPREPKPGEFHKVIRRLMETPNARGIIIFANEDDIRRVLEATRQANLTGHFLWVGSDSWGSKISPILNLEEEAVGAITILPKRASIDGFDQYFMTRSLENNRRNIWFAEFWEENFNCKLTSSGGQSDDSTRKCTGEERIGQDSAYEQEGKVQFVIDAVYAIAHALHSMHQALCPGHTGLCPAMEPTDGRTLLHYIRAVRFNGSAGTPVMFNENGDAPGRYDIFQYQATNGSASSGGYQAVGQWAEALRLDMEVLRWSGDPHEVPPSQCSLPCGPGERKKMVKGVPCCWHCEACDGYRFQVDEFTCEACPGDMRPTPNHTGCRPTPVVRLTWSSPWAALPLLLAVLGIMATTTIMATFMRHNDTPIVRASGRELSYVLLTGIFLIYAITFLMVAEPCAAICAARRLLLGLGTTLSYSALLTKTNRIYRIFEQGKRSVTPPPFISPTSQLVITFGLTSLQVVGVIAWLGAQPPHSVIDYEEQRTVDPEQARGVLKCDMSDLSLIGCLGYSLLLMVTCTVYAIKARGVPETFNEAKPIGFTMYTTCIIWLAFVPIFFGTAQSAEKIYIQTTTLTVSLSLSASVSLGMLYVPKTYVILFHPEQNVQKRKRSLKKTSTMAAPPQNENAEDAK
Chain of Metabotropic glutamate receptor 6 (P35349 whole entry): as above

Row | SMILES | Activity [3] | Activity [4] | Activity [8] | Activity [9] | EC50 ([10]; read-out: EC50) | Activity [11] | Activity [12] | Activity [13] | Activity [15] | EC50 [18] | also measured
1 | N[C@H](C(=O)O)C1[C@@H](C(=O)O)[C@@H]1C(=O)O (stereo not given in full) |  |  |  |  |  |  |  |  |  |  | EC50 [1]: 0.09 µM
2 | C[C@@]1(C(=O)O)C[C@H]1[C@H](N)C(=O)O | inactive | inactive | inactive | inactive | 12 µM | inactive | inactive | inactive | inactive |  | EC50 [2]: > 30 µM; EC50 [5]: 5.5 µM; EC50 [6]: 1.88 µM; EC50 [7]: > 30 µM; EC50 [14]: 2.5 µM; EC50 [16]: > 30 µM
3 | N[C@@H](Cn1oc(=O)[nH]c1=O)C(=O)O [QUISQUALATE] | inactive | inactive | inactive | inactive | 0.027 µM | inactive | inactive | inactive | inactive |  | EC50 ([10]; read-out: pEC50 (converted)): 0.0407 µM
4 | N[C@H](C(=O)O)[C@H]1[C@@H](CO)[C@@H]1C(=O)O |  |  |  |  |  |  |  |  |  | 0.007 µM | EC50 [17]: 0.004 µM
5 | N[C@@]1(C(=O)O)CC[C@H]2[C@H](C(=O)O)[C@H]21 |  |  |  |  |  |  |  |  |  | 0.027 µM | half-life [19]: 69 h; half-life [20]: 6.8 h; Cmax [21]: 76 ng/g; EC50 [22]: 4.8 µM; Cmax [23]: 14 ng/g; Cmax [24]: 2120 ng/mL
